Results reported in publication PMC12318036 (Nature Communications, 2025).

Key:
tumor vessels [1] = assay: Two-photon vasoconstriction assay of tumor vessels exposed to U46619; assay type: in vivo, mouse; settings: MC-38-luc-LM3 orthotopic tumor, two-photon microscopy, U46619 10 min; n = 6
tumor vessels [2] = assay: Intravital imaging of RBC velocity and vessel diameter change post-U46619; assay type: in vivo, mouse; settings: n = 6
Method in brief: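 Tumor-bearing mice received FITC-dextran i.v. before imaging. The exposed tumor was viewed with a 4× objective. A rapid line scan (735 lines per second) bisected the central axis of the capillary lumen, so that moving RBCs appeared as oblique shadows. Blood velocity was derived as Δx/Δt.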

[3] = system: intracellular calcium of TPCs; assay: Intravital GCaMP6 calcium imaging in TPCs treated with U46619; assay type: in vivo, mouse; settings: PC^lin-KO-GCaMP6 mice compared with PC^lin-GCaMP6 mice; n = 6
[4] = system: L-type calcium channel in TPCs; assay: Calcium imaging; assay type: cell-based, human; settings: H89 2HCl 10 μM; Fluo-4AM; n = 3
TPCs = assay: Cell; assay type: cell-based, human; settings: forskolin, then H89 2HCl (10 μM), then (S)-(-)-Bay K8644 (10 μM); F-actin, p-MLC2^Ser15, collagen contraction; n = 3
Method in brief: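 A commercial collagen gel contraction kit was used. Harvested pericytes (5 × 10^6) were mixed 1:4 v/v with collagen solution and polymerised at 37 °C for 1 h. Medium was then added over each lattice and gels were incubated for 2 days. Gel size (contraction index) was measured at 48 h by image analysis.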

Structure (SMILES)	change of capillary diameter after U46619 treatment, PC^lin mice (tumor vessels [1])	reduction of capillary diameter after U46619 treatment, PC^lin-KO mice (tumor vessels [1])	tumor blood velocity after exposure to U46619, PC^lin-KO mice (tumor vessels [2]; compared with before treatment)	vascular diameter after exposure to U46619, PC^lin-KO mice (tumor vessels [2]; compared with before treatment)	tumor blood velocity and vascular diameter before and post-treatment with U46619, PC^lin mice (tumor vessels [2])	response of intracellular Ca^2+ of TPCs to U46619 [3]	calcium currents in TPCNM^NKX2-3+siPDE1C [4]	forskolin-increased calcium currents in TPCLM^siNKX2-3+PDE1C [4]	contraction of TPCLM^gNKX2-3+PDE1C (TPCs)
CCCCC[C@H](O)/C=C/[C@@H]1[C@@H](C/C=C\CCCC(=O)O)[C@H]2CO[C@@H]1C2 [U46619, 9,11-dideoxy-9α,11α-methanoepoxy prostaglandin F2α]	no obvious change	~ 20%	significantly decreased	significantly decreased	no significant difference	significantly increased	–	–	–
Cl.Cl.O=S(=O)(NCCNC/C=C/c1ccc(Br)cc1)c1cccc2cnccc12 [H89 2HCl]	–	–	–	–	–	–	reduced calcium currents	reversed	suppressed
